Experimental data taken from ChEMBL document CHEMBL4689842, “EUbOPEN Chemogenomics Library wave 1” (2021).
Several values for one entry are separate records, joined by “and”; a condition that tells them apart may be missing. Identical values can stand only once.

Assays:
Format in all cases: toxicity, cell-based
[1] = system: Fibroblast; assay: Multiplex assay against human fibroblast; conditions: 1 µM, compound concentration 1 uM
Method in brief: (§1)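 Live cells were stained at seeding with Hoechst33342, BioTracker Green Microtubule Cytoskeleton Dye, MitoTracker Red and Annexin V Alexa Fluor 680, then imaged on a CQ1 microscope at 37°C and 5% CO2 after compound addition. CellPathfinder machine-learning gating split cells into Hoechst high-intensity objects or normal cells. Normal cells were split into healthy, pyknosed or fragmented nuclei, and pyknosed cells into mitotic or apoptotic. Tubulin, mitochondrial-mass and membrane-permeability phenotypes are per cents of healthy-nucleus cells.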

[2] = system: HEK-293T; assay: Multiplex assay against HEK293T; conditions: human, 1 µM, compound concentration 1 uM; method in brief: as §1;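 as to Population Tubulin-Different-Phenotype (%): share of the cells with healthy nuclei that show this phenotype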
[3] = system: U2OS; assay: Multiplex assay against U2OS; conditions: human, 1 µM, compound concentration 1 uM; method in brief: as §1
[4] = system: HEK-293T; assay: Incucyte cell viability with HEK293T; conditions: human, 10 µM, compound concentration 10 uM; also: filed as whole numbers so only -1 and 0 and 1 occur
[5] = system: Fibroblast; assay: Incucyte cell viability with human fibroblast; conditions: 10 µM, compound concentration 10 uM; also: filed as whole numbers so only -1 and 0 and 1 occur
[6] = system: U2OS; assay: Incucyte cell viability with U2OS; conditions: human, 10 µM, compound concentration 10 uM; also: filed as whole numbers so only -1 and 0 and 1 occur
[7] = 6 h, replicate number 1, timepoint 6 hours
[8] = 12 h, replicate number 1, timepoint 12 hours
[9] = 18 h, replicate number 1, timepoint 18 hours
[10] = 24 h, replicate number 1, timepoint 24 hours

COc1cc(Nc2ccnc3ccc(Br)cc23)cc(OC)c1OC
Population Apoptotic (%) ([1]; 12 h, replicate 1): 51% and 75%
Population Fragmented Nuclei (%) ([1]; 12 h, replicate 1): 26% and 28%
Population Healthy Nuclei (%) ([1]; 12 h, replicate 1): 50% and 56%
Population Hoechst High Intensity Objects (%) ([1]; 12 h, replicate 1): 11%
Population Membrane Permeable-Phenotype (%) ([1]; 12 h, replicate 1): 5% and 4%
Population Mitochondria Different-Phenotype (%) ([1]; 12 h, replicate 1): 22% and 8%
Population Mitotic Cells (%) ([1]; 12 h, replicate 1): 48% and 25%
Population Normal (%) ([1]; 12 h, replicate 1): 88%
Population Pyknosed Nuclei (%) ([1]; 12 h, replicate 1): 23% and 15%
Total Cell Count ([1]; 12 h, replicate 1): 152 and 176
Population Apoptotic (%) ([1]; 12 h, replicate 2): 50%
Population Fragmented Nuclei (%) ([1]; 12 h, replicate 2): 66% and 79%
Population Hoechst High Intensity Objects (%) ([1]; 12 h, replicate 2): 49% and 39%
Population Membrane Permeable-Phenotype (%) ([1]; 12 h, replicate 2): 11% and 0%
Population Mitotic Cells (%) ([1]; 12 h, replicate 2): 50%
Population Normal (%) ([1]; 12 h, replicate 2): 50% and 60%
Population Pyknosed Nuclei (%) ([1]; 12 h, replicate 2): 6% and 11%
Population Tubulin-Different-Phenotype (%) ([1]; 12 h, replicate 2): 11% and 0%
Total Cell Count ([1]; 12 h, replicate 2): 65 and 56
Population Apoptotic (%) ([1]; 24 h, replicate 1): 76%
Population Fragmented Nuclei (%) ([1]; 24 h, replicate 1): 28% and 23%
Population Healthy Nuclei (%) ([1]; 24 h, replicate 1): 55% and 61%
Population Hoechst High Intensity Objects (%) ([1]; 24 h, replicate 1): 15%
Population Membrane Permeable-Phenotype (%) ([1]; 24 h, replicate 1): 6% and 1%
Population Mitochondria Different-Phenotype (%) ([1]; 24 h, replicate 1): 1%
Population Mitotic Cells (%) ([1]; 24 h, replicate 1): 23%
Population Normal (%) ([1]; 24 h, replicate 1): 84%
Population Pyknosed Nuclei (%) ([1]; 24 h, replicate 1): 15%
Total Cell Count ([1]; 24 h, replicate 1): 189 and 165
Population Fragmented Nuclei (%) ([1]; 24 h, replicate 2): 65% and 71%
Population Healthy Nuclei (%) ([1]; 24 h, replicate 2): 31% and 15%
Population Hoechst High Intensity Objects (%) ([1]; 24 h, replicate 2): 42% and 34%
Population Membrane Permeable-Phenotype (%) ([1]; 24 h, replicate 2): 9% and 0%
Population Mitochondria Different-Phenotype (%) ([1]; 24 h, replicate 2): 18% and 40%
Population Normal (%) ([1]; 24 h, replicate 2): 57% and 65%
Population Tubulin-Different-Phenotype (%) ([1]; 24 h, replicate 2): 0% and 20%
Total Cell Count ([1]; 24 h, replicate 2): 61 and 49
Population Apoptotic (%) ([2]; 12 h, replicate 1): 21% and 25%
Population Fragmented Nuclei (%) ([2]; 12 h, replicate 1): 24% and 18%
Population Healthy Nuclei (%) ([2]; 12 h, replicate 1): 35% and 54%
Population Hoechst High Intensity Objects (%) ([2]; 12 h, replicate 1): 16%
Population Membrane Permeable-Phenotype (%) ([2]; 12 h, replicate 1): 12% and 4%
Population Mitotic Cells (%) ([2]; 12 h, replicate 1): 78% and 74%
Population Normal (%) ([2]; 12 h, replicate 1): 83%
Population Pyknosed Nuclei (%) ([2]; 12 h, replicate 1): 40% and 27%
Total Cell Count ([2]; 12 h, replicate 1): 627 and 585
Population Apoptotic (%) ([2]; 12 h, replicate 2): 17% and 8%
Population Fragmented Nuclei (%) ([2]; 12 h, replicate 2): 11% and 4%
Population Healthy Nuclei (%) ([2]; 12 h, replicate 2): 59% and 75%
Population Membrane Permeable-Phenotype (%) ([2]; 12 h, replicate 2): 3% and 0%
Population Mitotic Cells (%) ([2]; 12 h, replicate 2): 82% and 91%
Population Normal (%) ([2]; 12 h, replicate 2): 92% and 97%
Population Pyknosed Nuclei (%) ([2]; 12 h, replicate 2): 29% and 20%
Total Cell Count ([2]; 12 h, replicate 2): 1015 and 1049
Population Apoptotic (%) ([2]; 24 h, replicate 1): 32% and 19%
Population Fragmented Nuclei (%) ([2]; 24 h, replicate 1): 23% and 12%
Population Healthy Nuclei (%) ([2]; 24 h, replicate 1): 41% and 67%
Population Hoechst High Intensity Objects (%) ([2]; 24 h, replicate 1): 14% and 10%
Population Membrane Permeable-Phenotype (%) ([2]; 24 h, replicate 1): 7%
Population Mitotic Cells (%) ([2]; 24 h, replicate 1): 67% and 80%
Population Normal (%) ([2]; 24 h, replicate 1): 85% and 89%
Population Pyknosed Nuclei (%) ([2]; 24 h, replicate 1): 35% and 20%
Population Tubulin-Different-Phenotype (%) ([2]; 24 h, replicate 1): 30% and 15%
Total Cell Count ([2]; 24 h, replicate 1): 604 and 574
Population Apoptotic (%) ([2]; 24 h, replicate 2): 14% and 7%
Population Fragmented Nuclei (%) ([2]; 24 h, replicate 2): 11% and 8%
Population Healthy Nuclei (%) ([2]; 24 h, replicate 2): 50% and 79%
Population Hoechst High Intensity Objects (%) ([2]; 24 h, replicate 2): 8% and 3%
Population Membrane Permeable-Phenotype (%) ([2]; 24 h, replicate 2): 2% and 1%
Population Mitochondria Different-Phenotype (%) ([2]; 24 h, replicate 2): 55%
Population Mitotic Cells (%) ([2]; 24 h, replicate 2): 86% and 92%
Population Normal (%) ([2]; 24 h, replicate 2): 91% and 96%
Total Cell Count ([2]; 24 h, replicate 2): 1011 and 1289
Population Apoptotic (%) ([3]; 12 h, replicate 1): 45% and 33%
Population Fragmented Nuclei (%) ([3]; 12 h, replicate 1): 9% and 8%
Population Healthy Nuclei (%) ([3]; 12 h, replicate 1): 83% and 79%
Population Hoechst High Intensity Objects (%) ([3]; 12 h, replicate 1): 6% and 5%
Population Membrane Permeable-Phenotype (%) ([3]; 12 h, replicate 1): 22% and 14%
Population Mitochondria Different-Phenotype (%) ([3]; 12 h, replicate 1): 28% and 29%
Population Mitotic Cells (%) ([3]; 12 h, replicate 1): 54% and 66%
Population Normal (%) ([3]; 12 h, replicate 1): 93% and 94%
Population Pyknosed Nuclei (%) ([3]; 12 h, replicate 1): 7% and 11%
Population Tubulin-Different-Phenotype (%) ([3]; 12 h, replicate 1): 39% and 14%
Total Cell Count ([3]; 12 h, replicate 1): 135 and 196
Population Fragmented Nuclei (%) ([3]; 12 h, replicate 2): 12% and 20%
Population Healthy Nuclei (%) ([3]; 12 h, replicate 2): 70% and 71%
Population Hoechst High Intensity Objects (%) ([3]; 12 h, replicate 2): 12% and 19%
Population Membrane Permeable-Phenotype (%) ([3]; 12 h, replicate 2): 25% and 16%
Population Mitochondria Different-Phenotype (%) ([3]; 12 h, replicate 2): 38% and 23%
Population Normal (%) ([3]; 12 h, replicate 2): 87% and 80%
Population Pyknosed Nuclei (%) ([3]; 12 h, replicate 2): 16%
Population Tubulin-Different-Phenotype (%) ([3]; 12 h, replicate 2): 37% and 22%
Total Cell Count ([3]; 12 h, replicate 2): 102 and 150
Population Apoptotic (%) ([3]; 24 h, replicate 1): 31% and 83%
Population Fragmented Nuclei (%) ([3]; 24 h, replicate 1): 11% and 13%
Population Healthy Nuclei (%) ([3]; 24 h, replicate 1): 71% and 66%
Population Hoechst High Intensity Objects (%) ([3]; 24 h, replicate 1): 6%
Population Membrane Permeable-Phenotype (%) ([3]; 24 h, replicate 1): 18% and 16%
Population Normal (%) ([3]; 24 h, replicate 1): 93%
Population Pyknosed Nuclei (%) ([3]; 24 h, replicate 1): 17% and 20%
Population Tubulin-Different-Phenotype (%) ([3]; 24 h, replicate 1): 21% and 22%
Total Cell Count ([3]; 24 h, replicate 1): 259 and 175
Population Fragmented Nuclei (%) ([3]; 24 h, replicate 2): 10% and 14%
Population Healthy Nuclei (%) ([3]; 24 h, replicate 2): 58% and 59%
Population Hoechst High Intensity Objects (%) ([3]; 24 h, replicate 2): 16%
Population Membrane Permeable-Phenotype (%) ([3]; 24 h, replicate 2): 22% and 17%
Population Mitochondria Different-Phenotype (%) ([3]; 24 h, replicate 2): 57% and 19%
Population Normal (%) ([3]; 24 h, replicate 2): 83%
Population Pyknosed Nuclei (%) ([3]; 24 h, replicate 2): 31% and 25%
Population Tubulin-Different-Phenotype (%) ([3]; 24 h, replicate 2): 33% and 28%
Total Cell Count ([3]; 24 h, replicate 2): 113 and 193
Growth Rate [4, 7]: 0
Growth Rate [4, 8]: 0
Growth Rate [4, 9]: 0
Growth Rate [4, 10]: 0
Growth Rate [5, 7]: 0
Growth Rate [5, 8]: 0
Growth Rate [5, 9]: 0
Growth Rate [5, 10]: 0
Growth Rate ([6]; 0 h, replicate number 1, timepoint 0 hours): 0
Growth Rate [6, 7]: 0
Growth Rate [6, 8]: 0
Growth Rate [6, 9]: 0
Growth Rate [6, 10]: 0
